ChEMBL document CHEMBL3425494, “Design, synthesis, and antitumor evaluation of novel histone deacetylase inhibitors equipped with a phenylsulfonylfuroxan module as a nitric oxide donor” (J Med Chem, 2015)
Active and inactive are the calls of the source. The calls are words filed in the database; no cut-off is given here.

Columns and labels:
[1] = Cytotoxicity against human HCT116 cells assessed as growth inhibition after 48 hrs by MTT assay; assay type: functional, cell-based; details: HCT-116, 48 h
[2] = Cytotoxicity against human 3AO cells assessed as growth inhibition after 48 hrs by MTT assay; assay type: functional, cell-based
[3] = Cytotoxicity against human MDA cells assessed as growth inhibition after 48 hrs by MTT assay; assay type: functional, cell-based
[4] = Cytotoxicity against human ES2 cells assessed as growth inhibition after 48 hrs by MTT assay; assay type: functional, cell-based; details: ES-2, 48 h
[5] = Cytotoxicity against human KG1 cells assessed as growth inhibition after 48 hrs by MTT assay; assay type: functional, cell-based; details: KG-1, 48 h
HEL [6] = test: Cell cycle arrest in human HEL cells assessed as accumulation at G1 phase at 0.5 uM after 48 hrs by propidium iodide staining-based flow cytometric analysis (reference value: 47.87%); assay type: functional
HEL [7] = test: Cell cycle arrest in human HEL cells assessed as accumulation at S phase at 0.5 uM after 48 hrs by propidium iodide staining-based flow cytometric analysis (reference value: 46.88%); assay type: functional
HEL [8] = test: animal or person; assay type: functional, Homo sapiens; details: Mus musculus, po, read-out: TGI
HEL [9] = test: Antitumor activity against human HEL cells xenografted in BALB/c-nu mouse assessed as inhibition of tumor growth at 100 mg/kg/day, po administered for 21 days measured every 3 days during compound dosing relative to control; assay type: functional; details: read-out: TGI
Summary of the method: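 HEL s.c. xenografts in male BALB/c-nu mice (6–8 weeks), randomized at ~100 mm³, 6 per group; daily oral dosing for 21 days versus PBS/DMSO vehicle group. […] Student's two-tailed t test, p < 0.05.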

HEL [10] = test: Antitumor activity against human HEL cells xenografted in BALB/c-nu mouse assessed as decrease in tumor volume at 100 mg/kg/day, po administered for 21 days measured every 3 days during compound dosing relative to control; assay type: functional
Summary of the method: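 Male athymic nude mice (6–8 weeks) inoculated s.c. in right flank with HEL cells cultured in RPMI 1640/10% FBS; treatment began when tumors were about 100 mm³ (~10 days), 6 mice per group. Oral gavage daily for 21 days; vehicle control PBS containing DMSO. Caliper measurement every 3 days, V = ab²/2; T/C = mean RTV treated / mean RTV control, RTV = Vt/V0.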

HEL [11] = test: Antitumor activity against human HEL cells xenografted in po dosed BALB/c-nu mouse administered for 21 days measured every 3 days during compound dosing; assay type: functional, organism-based
Summary of the method: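 Subcutaneous HEL xenograft in right flank of male athymic nude mice, 6 per group, dosing started at ~100 mm³. Oral administration at 100 or 120 mg/kg/day for 21 consecutive days; controls given PBS containing DMSO. Tumors measured by caliper every 3 days (V = ab²/2); tumors weighed after sacrifice; mean ± SD.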

Mus musculus [12] = test: Toxicity in BALB/c-nu mouse xenografted with human HEL cells assessed as effect on liver at 120 mg/kg/day, po administered for 21 days; assay type: organism-based; set-up: route oral; details: in vivo, 504 h
Summary of the method: (§1)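 Nude mice bearing HEL xenografts dosed orally 120 mg/kg/day for 21 days, 6 per group, controls on PBS/DMSO vehicle. After treatment, mice sacrificed and dissected to examine internal organs.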

Mus musculus [13] = test: Toxicity in BALB/c-nu mouse xenografted with human HEL cells assessed as effect on spleen at 120 mg/kg/day, po administered for 21 days; assay type: organism-based; set-up: route oral; details: in vivo, 504 h; summary of the method: as §1
Histone deacetylase 3 = Histone deacetylase 3 (Homo sapiens, UniProt O15379); test: Inhibition of full length human recombinant HDAC3 expressed in baculovirus infected insect S9 cells using Ac-Leu-GlyLys(Ac)-AMC as substrate after 30 mins by fluorescence assay
[14] = molecular target: T1, Protein deacetylase HDAC6 (Homo sapiens) (UniProt Q9UBN7); details: MV4-11, 12.5 nM
T1 sequence (whole entry): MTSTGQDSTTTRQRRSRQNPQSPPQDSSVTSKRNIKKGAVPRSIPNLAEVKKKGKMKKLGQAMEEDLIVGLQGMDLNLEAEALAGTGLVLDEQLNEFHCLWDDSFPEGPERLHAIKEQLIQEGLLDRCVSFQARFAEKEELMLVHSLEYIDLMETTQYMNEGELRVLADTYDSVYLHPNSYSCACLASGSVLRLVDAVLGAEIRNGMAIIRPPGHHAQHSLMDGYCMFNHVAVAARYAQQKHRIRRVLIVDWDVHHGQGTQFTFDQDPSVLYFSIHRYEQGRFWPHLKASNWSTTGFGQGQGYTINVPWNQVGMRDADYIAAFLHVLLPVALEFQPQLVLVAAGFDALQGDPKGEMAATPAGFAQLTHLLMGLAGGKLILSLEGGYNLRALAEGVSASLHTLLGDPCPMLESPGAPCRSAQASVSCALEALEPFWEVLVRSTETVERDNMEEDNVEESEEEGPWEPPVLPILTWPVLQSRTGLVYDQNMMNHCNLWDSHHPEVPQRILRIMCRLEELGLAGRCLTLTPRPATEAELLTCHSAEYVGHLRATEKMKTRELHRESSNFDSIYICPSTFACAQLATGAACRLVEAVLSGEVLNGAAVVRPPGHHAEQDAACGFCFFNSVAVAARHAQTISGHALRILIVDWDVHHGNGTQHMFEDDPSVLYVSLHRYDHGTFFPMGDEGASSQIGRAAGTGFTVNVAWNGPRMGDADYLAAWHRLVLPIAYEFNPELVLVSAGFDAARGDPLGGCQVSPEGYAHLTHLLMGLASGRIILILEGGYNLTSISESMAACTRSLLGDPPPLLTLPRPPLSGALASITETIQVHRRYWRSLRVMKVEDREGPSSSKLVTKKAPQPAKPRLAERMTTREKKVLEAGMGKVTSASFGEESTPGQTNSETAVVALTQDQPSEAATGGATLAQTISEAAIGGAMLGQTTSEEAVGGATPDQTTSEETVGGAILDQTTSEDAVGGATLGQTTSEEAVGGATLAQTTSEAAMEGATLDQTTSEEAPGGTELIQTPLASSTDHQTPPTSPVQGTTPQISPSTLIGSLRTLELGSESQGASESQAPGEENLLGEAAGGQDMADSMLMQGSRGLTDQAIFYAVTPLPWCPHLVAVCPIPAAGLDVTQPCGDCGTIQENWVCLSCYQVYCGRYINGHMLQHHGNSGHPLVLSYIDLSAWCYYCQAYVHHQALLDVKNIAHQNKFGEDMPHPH

[15] = molecular target: Histone deacetylase 2 (Homo sapiens) (UniProt Q92769); details: HEL, 1 to 10 uM
[16] = molecular target: Histone deacetylase 2 (Homo sapiens) (UniProt Q92769); details: HEL, 10 uM
[17] = molecular target: T2, Protein deacetylase HDAC6 (Homo sapiens, UniProt Q9UBN7); test: Inhibition of full length human recombinant HDAC6 expressed in baculovirus infected insect S9 cells using Ac-Leu-GlyLys(Ac)-AMC as substrate after 30 mins by fluorescence assay
T2 sequence (Q9UBN7 whole entry): T1 sequence (whole entry)

Sequence of Histone deacetylase 2 (Homo sapiens) (Q92769 whole entry): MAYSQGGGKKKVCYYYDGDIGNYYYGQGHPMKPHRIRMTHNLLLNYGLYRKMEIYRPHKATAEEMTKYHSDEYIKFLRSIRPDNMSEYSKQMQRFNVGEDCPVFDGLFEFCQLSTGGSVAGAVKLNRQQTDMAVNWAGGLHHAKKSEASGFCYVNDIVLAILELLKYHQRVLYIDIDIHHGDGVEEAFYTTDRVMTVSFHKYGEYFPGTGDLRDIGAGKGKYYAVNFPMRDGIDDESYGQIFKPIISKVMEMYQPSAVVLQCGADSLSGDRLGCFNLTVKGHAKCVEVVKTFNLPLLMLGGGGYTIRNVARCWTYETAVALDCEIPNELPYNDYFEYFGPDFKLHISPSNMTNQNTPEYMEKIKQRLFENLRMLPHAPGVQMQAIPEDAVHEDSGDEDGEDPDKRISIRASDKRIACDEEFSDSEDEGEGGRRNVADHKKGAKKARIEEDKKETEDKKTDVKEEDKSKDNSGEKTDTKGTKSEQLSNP
Sequence of Histone deacetylase 3 (O15379 whole entry): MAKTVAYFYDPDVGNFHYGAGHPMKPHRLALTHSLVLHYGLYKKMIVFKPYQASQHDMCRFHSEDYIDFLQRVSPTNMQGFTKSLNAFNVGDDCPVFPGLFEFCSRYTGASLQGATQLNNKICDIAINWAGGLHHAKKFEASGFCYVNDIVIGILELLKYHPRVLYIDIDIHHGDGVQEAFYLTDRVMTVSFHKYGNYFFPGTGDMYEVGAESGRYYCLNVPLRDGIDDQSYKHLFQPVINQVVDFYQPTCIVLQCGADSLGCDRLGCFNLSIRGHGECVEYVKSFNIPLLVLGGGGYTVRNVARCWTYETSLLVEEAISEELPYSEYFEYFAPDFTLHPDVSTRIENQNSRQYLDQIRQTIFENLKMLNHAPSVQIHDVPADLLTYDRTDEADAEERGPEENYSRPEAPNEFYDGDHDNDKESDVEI

Structure (SMILES): O=C(CCCCCOc1no[n+]([O-])c1S(=O)(=O)c1ccccc1)NO
- IC50 [1]: 1510 nM
- IC50 [2]: 5840 nM
- IC50 [3]: 2250 nM
- IC50 [4]: 1390 nM
- IC50 [5]: 1750 nM
- Activity (HEL [6]): 90.24%
- Activity (HEL [7]): 9.31%
- inhibition in vivo at 120 mg/kg/day (HEL [8]): 48%
- inhibition in vivo at 100 mg/kg/day (HEL [9]): 38%
- T/C (HEL [10]): 56%
- Activity (HEL [11]): Dose-dependent effect
- Activity (Mus musculus [12]): Non-toxic
- Activity (Mus musculus [13]): Non-toxic
- IC50 (Histone deacetylase 3): 532 nM
- inhibition [14]: Active
- inhibition [15]: Active
- inhibition [16]: inactive
- IC50 [17]: 7.4 nM
